PfG6PD inh = PfG6PD (Plasmodium falciparum) enzyme inhibition; 350,000 tested, 0.78% active; PfGluPho enzyme, NADPH resazurin-diaphorase fluorescence; inhibition, % at 20 µM;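 active = inhibition reaching at least a set limit at 20 µM in the primary screen, cut at about 59% in these data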
HKDC1 inhibitor = HKDC1 (human) hexokinase inhibition; recombinant HKDC1, G6PDH/diaphorase resazurin coupled fluorescence; Q2TB90; inhibition, % at 20 µM; 340,000 tested, 0.16% active;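 active = inhibition above about 35% when tested at 20 µM, limit read from the data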
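Test system: HK5 enzyme. Quantity: 5 µg/mL HK5 final. Reagent: glucose and ATP substrates. Schedule: 90 min reaction incubation at room temperature, dark. Technique: resazurin-to-resorufin fluorescence via G6PDH and diaphorase coupling, 525/613 nm. Control set: DMSO wells with and without enzyme mix.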
PGE2 EP2 inh = inhibitors of human EP2 prostaglandin E2 receptor; C6 glioma cells expressing human EP2, cAMP TR-FRET; cells stimulated with saturating PGE2; inhibition, % at 25 µM; 260,000 tested, 0.52% active; AID 1422;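 active = percent inhibition above 40 after rounding to a whole number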;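 also: rat C6 glioma host cells with rolipram phosphodiesterase inhibitor present; the protocol text gives 20 µM as final concentration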
Target sequence (P43116 whole entry, looked up): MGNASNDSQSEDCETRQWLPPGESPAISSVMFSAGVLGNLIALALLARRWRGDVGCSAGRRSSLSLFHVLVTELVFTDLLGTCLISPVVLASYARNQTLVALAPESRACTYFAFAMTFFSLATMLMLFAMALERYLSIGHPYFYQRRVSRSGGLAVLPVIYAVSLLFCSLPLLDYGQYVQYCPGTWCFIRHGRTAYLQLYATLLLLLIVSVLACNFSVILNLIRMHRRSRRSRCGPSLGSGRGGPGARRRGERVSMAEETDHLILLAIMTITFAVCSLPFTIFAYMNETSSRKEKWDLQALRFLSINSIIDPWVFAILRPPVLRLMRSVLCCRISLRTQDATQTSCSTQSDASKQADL
EP2 mod = EP2 receptor (human) modulation; 260,000 tested, 0.83% active; P43116; induction, % at 25 µM; AID 940; EP2-expressing cells, cAMP HTRF FRET, PGE2 co-stimulation;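 active = compounds whose cAMP rise, as percent of the full-agonist control response, exceeds 60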;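 also: rat C6 glioma line stably carrying human EP2 under a CMV promoter; the protocol text gives 20 µM as final concentration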
TbHK1 inh = T. brucei hexokinase 1 inhibition; AID 1430; recombinant TbHK1, G6PDH-coupled NADH A340; inhibition, % at 10 µM; 220,000 tested, 0.11% active;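 active = inhibition of 50% or more in the single-dose primary screen; inactive = inhibition below 50%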
PHOSPHO1 inh = blocks human PHOSPHO1 phosphatase activity; recombinant PHOSPHO1, absorbance phosphatase assay; inhibition, % at 13.3 µM; 290,000 tested, 1.1% active; AID 1565; in the data active = inhibition above about 60%
Target sequence (Q8TCT1 whole entry, looked up): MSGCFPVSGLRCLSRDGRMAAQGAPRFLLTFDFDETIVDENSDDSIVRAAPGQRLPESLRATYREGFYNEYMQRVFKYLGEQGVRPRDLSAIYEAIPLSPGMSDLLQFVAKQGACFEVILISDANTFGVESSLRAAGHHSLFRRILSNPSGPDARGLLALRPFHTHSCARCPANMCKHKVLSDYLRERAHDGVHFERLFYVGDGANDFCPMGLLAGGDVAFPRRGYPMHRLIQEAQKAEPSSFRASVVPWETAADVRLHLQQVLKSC
EP2 confirm = human EP2 receptor cAMP induction, negative in counter-screens | AID 1080 | calls only at 20 µM (by protocol) | shares compounds with EP2 mod | C6 glioma EP2 cells, cAMP HTRF induction; plus low (about EC15) PGE2 agonist | 1,300 tested, 47% active;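 active = cAMP induction above 50% in the main assay while under 30% in all four parallel counter assays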;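 also: rat C6 glioma cells stably expressing human EP2 receptor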
Each line names hits and unclear results; the compound was inactive in the other large screens (follow-up assays come after a bar, where shown). Most compounds without a hit are left out; they make up all but 2.5% or so of the library.

c1ccc(Cc2nc3ccccc3n2Cc2ccccc2)cc1	EP2 mod 75 | EP2 confirm active
CCOC(=O)c1cnc(-c2ccccc2)nc1Oc1ccc(Cl)cc1	none
CCC(=O)N(Cc1ccc2c(c1)OCO2)Cc1cc2ccc(C)cc2[nH]c1=O	none (no result: PfG6PD inh, HKDC1 inhibitor, TbHK1 inh, PHOSPHO1 inh)
COc1ccc(-c2nc3ccccc3n2Cc2ccccc2)cc1	EP2 mod 69 | EP2 confirm active
COc1cccc(C(=O)N(Cc2cccs2)Cc2cc3cccc(C)c3[nH]c2=O)c1	none (no result: PfG6PD inh, HKDC1 inhibitor, TbHK1 inh, PHOSPHO1 inh)
COc1ccc(OCC(=O)NC(=S)Nc2ccc3c4c(cccc24)CC3)cc1	EP2 mod 68 | EP2 confirm inactive
COc1cccc(-c2nn(C)c3sc(C(=O)NCc4ccc5c(c4)OCO5)cc23)c1	none
COc1ccc(C2=NN(C(=O)c3cccs3)C(O)(C(F)(F)F)C2)cc1 (stereo not given)	EP2 mod 98 | EP2 confirm active
CCc1ccccc1NC(=S)N(Cc1ccco1)C(C)c1cccs1 (stereo not given)	none | EP2 confirm inactive
CC(C)(Sc1ccc(CCN(CCCCC2CCCCC2)C(=O)NC2CCCCC2)cc1)C(=O)O	EP2 mod 66 (no result: TbHK1 inh, PHOSPHO1 inh) | EP2 confirm inactive
O=C(Nc1cc(S(=O)(=O)Nc2ccc(Cl)cc2)ccc1N1CCCCC1)c1ccc(F)cc1Cl	EP2 mod 75.6 | EP2 confirm active
CN(C)c1ccc(C(=C2C=CC(=[N+](C)C)C=C2)c2ccc(N(C)C)cc2)cc1	none (no result: PfG6PD inh, HKDC1 inhibitor, TbHK1 inh, PHOSPHO1 inh)
O=C(CN1CCCCCC1)Nc1ccccc1Oc1ccccc1	EP2 mod 70 | EP2 confirm active
Cc1ccc2c3c(cccc13)-c1ccccc1C2=O	EP2 mod 79 | EP2 confirm active
CCc1ccc2[nH]c(=O)c(CN(Cc3ccccc3)C(=S)NCCCN(C)C)cc2c1	none (no result: PfG6PD inh, HKDC1 inhibitor, TbHK1 inh, PHOSPHO1 inh)
O=C(Nc1ccccc1-c1nc2ccccc2s1)c1ccc(Br)o1	EP2 mod 77.6 | EP2 confirm active
Cn1c(=O)[nH]c(=O)c2c1nc(N1CCCCCC1)n2Cc1cccc2ccccc12	EP2 mod 65.8 | EP2 confirm inactive
Cc1ccc(-n2c([C@@H]3C[C@H]3c3ccccc3)n[nH]c2=S)cc1	none
CSc1nc(-c2ccc(C)cc2)[nH]c1S(=O)(=O)c1ccccc1	none
Cc1cc2ccc(C)c(C)c2nc1SCC#N	EP2 mod 66.1 | EP2 confirm active
CCCCc1nc(SCCOC)c2c(=O)n(C)c(=O)n(C)c2n1	none | EP2 confirm inactive
CCOC(=O)CSc1ncnc2c1sc1nc(N3CCOCC3)c3c(c12)CCCC3	EP2 mod 75 | EP2 confirm active
Cc1ccc2[nH]c(=O)c(CN(Cc3ccc4c(c3)OCO4)Cc3nnnn3C3CCCC3)cc2c1	none (no result: PGE2 EP2 inh)
Cc1ccc(C)c2[nH]c(=O)c(CN(CCCN3CCOCC3)Cc3nnnn3C3CCCCC3)cc12	none (no result: PfG6PD inh, HKDC1 inhibitor, TbHK1 inh, PHOSPHO1 inh)
Nc1ccc(-c2nc3ccc([N+](=O)[O-])cc3[nH]2)cc1	none
Cn1c(=O)oc2cc(S(=O)(=O)N3CCCC(CN4CCOCC4)C3)ccc21 (stereo not given)	none (no result: PfG6PD inh, HKDC1 inhibitor, TbHK1 inh, PHOSPHO1 inh)
CCN(CC)P(=O)(Nc1ccccc1Br)c1ccc(N(C)C)cc1NC(=O)c1ccco1 (stereo not given)	EP2 mod 66 | EP2 confirm inactive
Cc1ccc(-c2csc(N/N=C/c3ccco3)n2)cc1	none
COC1(C)CC2C(CC1OC(=O)c1cc([N+](=O)[O-])cc([N+](=O)[O-])c1)C2(C)C (stereo not given)	EP2 mod 72.1 | EP2 confirm active
Cc1ccc2c(c1)C(O)CC1(CCN(CC(O)c3ccc4c(c3)CCC4)CC1)O2 (stereo not given)	none (no result: PfG6PD inh, HKDC1 inhibitor, TbHK1 inh, PHOSPHO1 inh)
COc1ccc(C2=NN(C(=O)c3cccs3)C(c3ccccc3O)C2)cc1 (stereo not given)	EP2 mod 71 | EP2 confirm active
C#CCOCCOCCOCCNc1nc(N2CCN(C(=O)[C@H](Cc3cc4ccccc4[nH]3)n3cc([C@@H](N)Cc4ccc(O)cc4)nn3)CC2)nc(N2CCN(C(=O)[C@H](Cc3cc4ccccc4[nH]3)n3cc([C@@H](N)CC(C)C)nn3)CC2)n1	none (no result: PGE2 EP2 inh)
Cc1cc(C)c(N=C2CCCN2Cc2ccccc2)c(C#N)c1	EP2 mod 78 | EP2 confirm active
CCn1c(COc2ccccc2C)nnc1SCC(=O)N1CCN(c2ccccc2)CC1	none (no result: PGE2 EP2 inh)
CCOP(=O)(OCC)c1nc(-c2ccccc2)oc1NCc1ccccc1	EP2 mod 81 | EP2 confirm active
Cc1cccc(-c2csc(N)c2C(=O)OC(C)C)c1	EP2 mod 96 | EP2 confirm active
CCOC(=O)C1(CCOc2ccccc2)CCN(Cc2ccc(O)cc2)CC1	none (no result: PGE2 EP2 inh, EP2 mod, TbHK1 inh)
CC(=O)CSc1ncnc2sc3c(c12)CCC(C)C3 (stereo not given)	EP2 mod 61 | EP2 confirm inactive
O=C(CN1CCC(n2cnc3cccnc32)CC1)Nc1cccc(F)c1	none (no result: PfG6PD inh, HKDC1 inhibitor, TbHK1 inh, PHOSPHO1 inh)
O=c1n(Cc2ccccc2F)c2ccccc2n1Cc1ccccc1F	EP2 mod 77 | EP2 confirm active
Cc1ccc(C(C)C)c(OCc2ccc(-c3nnco3)cc2)c1	EP2 mod 66 | EP2 confirm inactive
Cc1ccc2cccc(NC(=O)c3ccc(Br)o3)c2n1	EP2 mod 87.3 | EP2 confirm active
COc1ccc(CNC(=O)Cn2c(=O)n(C(C)C)c3ncccc32)cc1	none (no result: PfG6PD inh, HKDC1 inhibitor, TbHK1 inh, PHOSPHO1 inh)
COCCOC(=O)c1c(C)oc2ccc(OC(=O)c3ccco3)cc12	none
CCCc1nn(CC(=O)O)c(=O)c2cc3ccsc3n12	none (no result: PfG6PD inh, HKDC1 inhibitor, TbHK1 inh, PHOSPHO1 inh)
CCOP(=O)(OCC)c1nc(-c2cccc3ccccc23)oc1NCCc1ccc(OC)cc1	none | EP2 confirm inactive
Cc1nc2c(c(=O)[nH]1)CCN(C(=O)c1cccc3nccnc13)C2	none (no result: PfG6PD inh, HKDC1 inhibitor, TbHK1 inh, PHOSPHO1 inh)
CCOC(=O)c1c(NC(=O)CSc2nnc(C)s2)sc2c1CCC(C)C2 (stereo not given)	none | EP2 confirm inactive
C=CCOc1nc(-c2ccncc2)nc2ccccc12	EP2 mod 69 | EP2 confirm active
CN(C)S(=O)(=O)c1ccc(NC(=O)c2ccc([N+](=O)[O-])cc2)cc1	none
CCCCOC(=O)C1=C(C)N(C)C(=O)NC1c1cc2c(cc1Br)OCO2 (stereo not given)	none (no result: HKDC1 inhibitor, PGE2 EP2 inh, EP2 mod, TbHK1 inh, PHOSPHO1 inh)
Cc1ccc(-c2nnn(CC(=O)N(Cc3cccs3)C(C(=O)NC3CCCC3)c3ccncc3)n2)cc1 (stereo not given)	EP2 mod 72 | EP2 confirm inactive
O=C(Nc1ccc(N2CCCCC2)cc1)c1ccccc1Cl	none (no result: PfG6PD inh, HKDC1 inhibitor, TbHK1 inh, PHOSPHO1 inh)
CCC(=O)N1c2ccc(S(=O)(=O)CCC(=O)NCCC3=CCCCC3)cc2CC1C (stereo not given)	none
CC1CCCCN1C(=O)/C(=C\c1ccccc1)c1ccccc1 (stereo not given)	EP2 mod 69 | EP2 confirm inactive
CCOc1ccccc1C(=O)Nc1ccccc1-c1ccccc1	EP2 mod 78 | EP2 confirm active
COc1ccc(OC)c(-c2[nH]nc3c2C(c2ccc4c(c2)OCO4)C(C#N)=C(N)O3)c1 (stereo not given)	none (no result: PfG6PD inh, HKDC1 inhibitor, TbHK1 inh, PHOSPHO1 inh)
c1ccc(Cn2c(-c3cncs3)nc3ccccc32)cc1	none
C=CCCC1(C)C(=O)N(c2ccccc2)c2ccccc21 (stereo not given)	EP2 mod 77 | EP2 confirm active
OC[C@H]1O[C@@H](n2cnc3c(Nc4ccccc4)ncnc32)[C@H](O)[C@@H]1O	none
CCNc1ccc2c(C)c(I)c(=O)oc2c1I	none (no result: PfG6PD inh, HKDC1 inhibitor, TbHK1 inh, PHOSPHO1 inh)
CC(=O)c1ccc(-n2c(C)ccc2-c2ccccc2)cc1	EP2 mod 90 | EP2 confirm active
Cc1ccc(C)n1-n1c(C)nc2scc(-c3cccs3)c2c1=O	none | EP2 confirm inactive
